Measured values published in ChEMBL document CHEMBL4190388, “Discovery and Optimization of Indolyl-Containing 4-Hydroxy-2-Pyridone Type II DNA Topoisomerase Inhibitors Active against Multidrug Resistant Gram-negative Bacteria” (J Med Chem, 2018).
In brackets after ≈: the same amount, converted by molar mass.

Assays:
[1] = test system: Escherichia coli; assay: Antibacterial activity against fluoroquinolone resistant Escherichia coli SKM18 by CLSI M100-S17 protocol based method; assay type: functional
[2] = test system: Escherichia coli; assay: Antibacterial activity against wild type Escherichia coli ATCC 25922 by CLSI M100-S17 protocol based method; assay type: functional
[3] = test system: Escherichia coli; assay: Antibacterial activity against quinolone resistance Escherichia coli isolate ELZ4251 harboring gyrA/parC mutant by CLSI M100-S17 protocol based method; assay type: functional
[4] = test system: Acinetobacter baumannii; assay: Antibacterial activity against wild type Acinetobacter baumannii ATCC BAA-747 by CLSI M100-S17 protocol based method; assay type: functional
[5] = test system: Acinetobacter baumannii; assay: Antibacterial activity against fluoroquinolone resistant Acinetobacter baumannii isolate MMX2240 by CLSI M100-S17 protocol based method; assay type: functional
[6] = test system: Klebsiella pneumoniae; assay: Antibacterial activity against wild type Klebsiella pneumoniae ATCC 35657 by CLSI M100-S17 protocol based method; assay type: functional
[7] = test system: Escherichia coli; assay: Antibacterial activity against wild type Escherichia coli ATCC 25922 in presence of HSA by CLSI M100-S17 protocol based method; assay type: functional
[8] = test system: Escherichia coli; assay: Selectivity ratio of MIC for wild type Escherichia coli ATCC 25922 in presence of HSA to MIC for wild type Escherichia coli ATCC 25922; assay type: functional
[9] = test system: Mus musculus; assay: Terminal half life in CD1 mouse plasma at 10 mg/kg, iv by LC-MS/MS analysis; assay type: ADME, organism-based; conditions: in vivo
[10] = test system: Mus musculus; assay: AUC (0 to 24 hrs) in CD1 mouse plasma at 10 mg/kg, iv by LC-MS/MS analysis; assay type: ADME, organism-based; parameters: time < 24 hr, dose 10 mg/kg, route intravenous; conditions: in vivo
How it was run: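 CD-1 mice given a single 10 mg/kg iv dose (n = 3), in either 10% DMSO plus 1% Tween 80 in pH 8.0 phosphate buffer or 20% (2-hydroxypropyl)-β-cyclodextrin in pH 4.0 citrate buffer; plasma exposure measured.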

[11] = test system: Mus musculus; assay: Volume of distribution at steady state in CD1 mouse plasma at 10 mg/kg, iv by LC-MS/MS analysis; assay type: ADME, organism-based; conditions: in vivo
[12] = Oral bioavailability in CD1 mouse plasma by LC-MS/MS analysis; assay type: ADME, organism-based
[13] = Fraction unbound in mouse plasma at 1 uM by equilibrium dialysis method; assay type: ADME, cell-free
[14] = test system: Escherichia coli; assay: Antibacterial activity against quinolone resistant Escherichia coli by broth microdilution method; assay type: functional; conditions: Escherichia coli; for MIC: read-out: MIC
How it was run: (§1)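 MICs were determined by CLSI broth methods, except that organisms were grown in brain–heart–infusion medium. The panel comprised wild-type and resistant E. coli and A. baumannii strains, including 12 strains whose details are given by reference.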

[15] = test system: Escherichia coli; assay: Antibacterial activity against wild type Escherichia coli by broth microdilution method; assay type: functional; how it was run: as §1
[16] = test system: Escherichia coli; assay: Antibacterial activity against beta-lactam resistant Escherichia coli by broth microdilution method; assay type: functional; conditions: Escherichia coli; for MIC: read-out: MIC; how it was run: as §1
[17] = test system: Escherichia coli; assay: Antibacterial activity against aminoglycoside resistant Escherichia coli by broth microdilution method; assay type: functional; conditions: Escherichia coli; for MIC: read-out: MIC; how it was run: as §1
[18] = test system: Escherichia coli; assay: Antibacterial activity against multidrug resistant Escherichia coli by broth microdilution method; assay type: functional; conditions: Escherichia coli; for MIC: read-out: MIC; how it was run: as §1
[19] = test system: Acinetobacter baumannii; assay: Antibacterial activity against wild type Acinetobacter baumannii by broth microdilution method; assay type: functional; how it was run: as §1
[20] = test system: Acinetobacter baumannii; assay: Antibacterial activity against aminoglycoside resistant Acinetobacter baumannii by broth microdilution method; assay type: functional; conditions: Acinetobacter baumannii; for MIC: read-out: MIC; how it was run: as §1
[21] = test system: Acinetobacter baumannii; assay: Antibacterial activity against quinolone resistant Acinetobacter baumannii by broth microdilution method; assay type: functional; conditions: Acinetobacter baumannii; for MIC: read-out: MIC; how it was run: as §1
[22] = test system: Acinetobacter baumannii; assay: Antibacterial activity against beta-lactam resistant Acinetobacter baumannii by broth microdilution method; assay type: functional; conditions: Acinetobacter baumannii; for MIC: read-out: MIC; how it was run: as §1
[23] = test system: Acinetobacter baumannii; assay: Antibacterial activity against carbapenem resistant Acinetobacter baumannii by broth microdilution method; assay type: functional; conditions: Acinetobacter baumannii; for MIC: read-out: MIC; how it was run: as §1
[24] = test system: Acinetobacter baumannii; assay: Antibacterial activity against multidrug resistant Acinetobacter baumannii by broth microdilution method; assay type: functional; conditions: Acinetobacter baumannii; for MIC: read-out: MIC; how it was run: as §1
[25] = Inhibition of His tagged Escherichia coli ATCC 25922 DNA gyrase A expressed in Escherichia coli BL21 (DE3) pLysS cells assessed as reduction in enzyme-mediated supercoiling of relaxed plasmid DNA pNO1 after 30 mins in presence of biotinylated TFO1 by fluorescence assay
[26] = Inhibition of Escherichia coli DNA topoisomerase 4 assessed as reduction in decatenation activity using kinetoplast concatenated DNA as substrate after 30 mins by picogreen dye based fluorescence assay
[27] = test system: Escherichia coli; assay: Antibacterial activity against Escherichia coli infected in cyclophosphamide treated neutropenic CD1 mouse septicemia model assessed as mouse survival at 20 mg/kg, iv dosed at 1 hr post infection followed by redosing at 5 hrs post infection measured at 96 hrs post infection relative to control; assay type: functional
How it was run: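 Female CD-1 mice were made neutropenic with cyclophosphamide ip, 150 mg/kg on day −4 and 100 mg/kg on day −1. […] Compound was given iv in 3% DMSO/saline at 1 and 5 h postinfection, n = 6 per group. Percent survival was scored at 96 h postinfection.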

Structure (SMILES): CN(C)Cc1cc2cc3c(cc2n1C)CCCc1c-3[nH]c(=O)c(C(=O)O)c1O
- MIC [1]: 0.78 µg/mL (≈ 2.04 µM)
- MIC [2]: 0.78 µg/mL (≈ 2.04 µM)
- MIC [3]: 1.6 µg/mL (≈ 4.19 µM)
- MIC [4]: 1.6 µg/mL (≈ 4.19 µM)
- MIC [5]: 1.6 µg/mL (≈ 4.19 µM)
- MIC [6]: 0.78 µg/mL (≈ 2.04 µM)
- MIC [7]: 12.5 µg/mL
- Ratio [8]: 4 - 16
- beta t1/2 [9]: 2.9 h
- AUC [10]: 3520 ng·h/mL
- Vdss [11]: 11 L/kg
- bioavailability [12]: 42%
- Fu [13]: 0.1
- MIC50 [14]: 0.5 µg/mL (≈ 1.31 µM)
- MIC90 [14]: 1 µg/mL (≈ 2.62 µM)
- MIC [14]: 0.25 to 2 µg/mL (≈ 0.655 to 5.24 µM)
- MIC50 [15]: 0.5 µg/mL (≈ 1.31 µM)
- MIC90 [15]: 1 µg/mL (≈ 2.62 µM)
- MIC50 [16]: 0.5 µg/mL (≈ 1.31 µM)
- MIC90 [16]: 1 µg/mL (≈ 2.62 µM)
- MIC [16]: 0.25 to 2 µg/mL (≈ 0.655 to 5.24 µM)
- MIC50 [17]: 0.5 µg/mL (≈ 1.31 µM)
- MIC90 [17]: 1 µg/mL (≈ 2.62 µM)
- MIC [17]: 0.25 to 2 µg/mL (≈ 0.655 to 5.24 µM)
- MIC50 [18]: 0.5 µg/mL (≈ 1.31 µM)
- MIC90 [18]: 1 µg/mL (≈ 2.62 µM)
- MIC [18]: 0.25 to 2 µg/mL (≈ 0.655 to 5.24 µM)
- MIC50 [19]: 2 µg/mL (≈ 5.24 µM)
- MIC90 [19]: > 16 µg/mL
- MIC50 [20]: 2 µg/mL (≈ 5.24 µM)
- MIC [20]: 0.12 to 16 µg/mL (≈ 0.315 to 41.9 µM)
- MIC50 [21]: 2 µg/mL (≈ 5.24 µM)
- MIC [21]: 0.12 to 16 µg/mL (≈ 0.315 to 41.9 µM)
- MIC50 [22]: 2 µg/mL (≈ 5.24 µM)
- MIC [22]: 0.12 to 16 µg/mL (≈ 0.315 to 41.9 µM)
- MIC50 [23]: 2 µg/mL (≈ 5.24 µM)
- MIC [23]: 0.12 to 16 µg/mL (≈ 0.315 to 41.9 µM)
- MIC50 [24]: 2 µg/mL (≈ 5.24 µM)
- MIC [24]: 0.12 to 16 µg/mL (≈ 0.315 to 41.9 µM)

Structure (SMILES): CCNCc1cc2cc3c(cc2n1C)Cc1c-3[nH]c(=O)c(C(=O)O)c1O
- MIC [1]: > 62.5 µg/mL
- MIC [2]: > 62.5 µg/mL
- IC50 [25]: > 11.1 µM
- IC50 [26]: > 11.1 µM

Structure (SMILES): Cn1c(CN2CCCC2)cc2cc3c(cc21)OCCc1c-3[nH]c(=O)c(C(=O)O)c1O
- MIC [1]: 1 µg/mL (≈ 2.44 µM)
- MIC [2]: 2 µg/mL (≈ 4.88 µM)
- MIC [3]: 3.1 µg/mL (≈ 7.57 µM)
- MIC [4]: 3.9 µg/mL (≈ 9.53 µM)
- MIC [5]: 7.8 µg/mL (≈ 19.1 µM)
- MIC [6]: 2 µg/mL (≈ 4.88 µM)
- MIC [7]: 3.9 µg/mL
- Ratio [8]: 2 - 4
- Fu [13]: 0.18
- survival at 20 mg/kg [27]: 83%
- MIC50 [14]: 0.5 µg/mL (≈ 1.22 µM)
- MIC90 [14]: 1 µg/mL (≈ 2.44 µM)
- MIC [14]: 0.25 to 1 µg/mL (≈ 0.611 to 2.44 µM)
- MIC50 [15]: 0.5 µg/mL (≈ 1.22 µM)
- MIC90 [15]: 1 µg/mL (≈ 2.44 µM)
- MIC50 [16]: 0.5 µg/mL (≈ 1.22 µM)
- MIC90 [16]: 1 µg/mL (≈ 2.44 µM)
- MIC [16]: 0.25 to 1 µg/mL (≈ 0.611 to 2.44 µM)
- MIC50 [17]: 0.5 µg/mL (≈ 1.22 µM)
- MIC90 [17]: 1 µg/mL (≈ 2.44 µM)
- MIC [17]: 0.25 to 1 µg/mL (≈ 0.611 to 2.44 µM)
- MIC50 [18]: 0.5 µg/mL (≈ 1.22 µM)
- MIC90 [18]: 1 µg/mL (≈ 2.44 µM)
- MIC [18]: 0.25 to 1 µg/mL (≈ 0.611 to 2.44 µM)
- MIC50 [19]: 2 µg/mL (≈ 4.88 µM)
- MIC90 [19]: 8 µg/mL (≈ 19.5 µM)
- MIC50 [20]: 2 µg/mL (≈ 4.88 µM)
- MIC90 [20]: 8 µg/mL (≈ 19.5 µM)
- MIC [20]: 0.12 to 16 µg/mL (≈ 0.293 to 39.1 µM)
- MIC50 [21]: 2 µg/mL (≈ 4.88 µM)
- MIC90 [21]: 8 µg/mL (≈ 19.5 µM)
- MIC [21]: 0.12 to 16 µg/mL (≈ 0.293 to 39.1 µM)
- MIC50 [22]: 2 µg/mL (≈ 4.88 µM)
- MIC90 [22]: 8 µg/mL (≈ 19.5 µM)
- MIC [22]: 0.12 to 16 µg/mL (≈ 0.293 to 39.1 µM)
- MIC50 [23]: 2 µg/mL (≈ 4.88 µM)
- MIC90 [23]: 8 µg/mL (≈ 19.5 µM)
- MIC [23]: 0.12 to 16 µg/mL (≈ 0.293 to 39.1 µM)
- MIC50 [24]: 2 µg/mL (≈ 4.88 µM)
- MIC90 [24]: 8 µg/mL (≈ 19.5 µM)
- MIC [24]: 0.12 to 16 µg/mL (≈ 0.293 to 39.1 µM)
